Data as given in ChEMBL document CHEMBL1145089, “Development of water-soluble prodrugs of the HIV-1 protease inhibitor KNI-727: importance of the conversion time for higher gastrointestinal absorption of prodrugs based on spontaneous chemical cleavage” (J Med Chem, 2003).

Assays:
[1] = In vitro half life at pH 7.4 and 37 degrees C; type: ADME; conditions: buffer
In short: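 Prodrug, added as 0.5 mM DMSO stock (10 μL into 1 mL), incubated in PBS pH 7.4 at 37 °C. Release of parent drug followed by RP-HPLC. t1/2 is the time to 50% release of parent drug. Means ± SEM of three experiments.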

[2] = C max was determined; type: ADME, organism-based; conditions: in vivo
In short: (§1)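 Male Sprague–Dawley rats (240–300 g, n = 5 or 3), fasted overnight, given the agent intraduodenally via duodenal cannula at a dose equivalent to 10 mg/kg parent drug, in 50% PEG (8000) or saline, 1 mL/kg. Arterial blood taken at 5 min–8 h. Plasma was ethyl acetate extracted and the parent drug quantified by RP-HPLC (UV 202 nm). Cmax/Tmax from mean profiles; AUC0–8 by linear trapezoidal rule.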

[3] = Area under curve (AUC) was determined; type: ADME; parameters: concentration or dose not given beside the values; in short: as §1
[4] = Bioavailability; type: ADME, organism-based; conditions: eutheria, in vivo
In short: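 Rat intraduodenal dosing (dose equivalent to 10 mg/kg parent drug, 50% PEG or saline, 1 mL/kg). Plasma parent drug measured by RP-HPLC over 8 h. Bioavailability is the ratio of mean AUC0–8 (×10) against intravenous parent drug at 1 mg/kg in ethanol cosolvent via femoral vein (n = 2).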

[5] = T max was determined; type: ADME; in short: as §1

| half-life [1] [min] | Cmax [2] [ng/mL] | AUC [3] [ng·h/mL] | bioavailability [4] [%] | Tmax [5] [min] | Compound |
| --- | --- | --- | --- | --- | --- |
| 48.5 | – | – | – | – | Cc1cccc(C)c1OCC(=O)N[C@@H](Cc1ccccc1)[C@H](OC(=O)CCC(=O)NCc1ccccn1)C(=O)N1CSC(C)(C)[C@H]1C(=O)NC(C)(C)C.Cl |
| 3.6 | – | – | – | – | Cc1cccc(C)c1OCC(=O)N[C@@H](Cc1ccccc1)[C@H](OC(=O)CCC(=O)NCCN1CCCCC1)C(=O)N1CSC(C)(C)[C@H]1C(=O)NC(C)(C)C.Cl |
| 34.9 | 1620 | 6570 | 29 | 30 | Cc1cccc(C)c1OCC(=O)N[C@@H](Cc1ccccc1)[C@H](OC(=O)CCC(=O)NCc1ccncc1)C(=O)N1CSC(C)(C)[C@H]1C(=O)NC(C)(C)C.Cl |
| 1240 | 460 | 2130 | 9.4 | 60 | Cc1cccc(C)c1OCC(=O)N[C@@H](Cc1ccccc1)[C@H](OC(=O)CCCC(=O)NCCN)C(=O)N1CSC(C)(C)[C@H]1C(=O)NC(C)(C)C.Cl |

Second part, the molecule before the results:

| Compound | half-life [1] [min] | Cmax [2] [ng/mL] | AUC [3] [ng·h/mL] | bioavailability [4] [%] | Tmax [5] [min] |
| --- | --- | --- | --- | --- | --- |
| Cc1cccc(C)c1OCC(=O)N[C@@H](Cc1ccccc1)[C@H](OC(=O)CCCC(=O)NCCN1CCOCC1)C(=O)N1CSC(C)(C)[C@H]1C(=O)NC(C)(C)C.Cl | 2060 | 480 | 1230 | 5.4 | 30 |
| Cc1cccc(C)c1OCC(=O)N[C@@H](Cc1ccccc1)[C@H](OC(=O)CCC(=O)NCc1cccnc1)C(=O)N1CSC(C)(C)[C@H]1C(=O)NC(C)(C)C.Cl | 35.4 | 1370 | 6000 | 26.4 | 30 |
| Cc1cccc(C)c1OCC(=O)N[C@@H](Cc1ccccc1)[C@H](OC(=O)CCC(=O)NCCN1CCOCC1)C(=O)N1CSC(C)(C)[C@H]1C(=O)NC(C)(C)C.Cl | 40.3 | 1890 | 5250 | 23.1 | 30 |
| Cc1cccc(C)c1OCC(=O)N[C@@H](Cc1ccccc1)[C@H](O)C(=O)N1CSC(C)(C)[C@H]1C(=O)NC(C)(C)C | – | 1230 | 3580 | 15.8 | 5 |
| Cc1cccc(C)c1OCC(=O)N[C@@H](Cc1ccccc1)[C@H](OC(=O)CCC(=O)NCCCN1CCOCC1)C(=O)N1CSC(C)(C)[C@H]1C(=O)NC(C)(C)C.Cl | 79.5 | 410 | 1570 | 6.9 | 30 |
| CCCNC(=O)CCC(=O)O[C@H](C(=O)N1CSC(C)(C)[C@H]1C(=O)NC(C)(C)C)[C@H](Cc1ccccc1)NC(=O)COc1c(C)cccc1C | 922 | – | – | – | – |
| Cc1cccc(C)c1OCC(=O)N[C@@H](Cc1ccccc1)[C@H](OC(=O)CCC(=O)NCCN)C(=O)N1CSC(C)(C)[C@H]1C(=O)NC(C)(C)C.Cl | 12.7 | 650 | 3980 | 17.5 | 240 |
| Cc1cccc(C)c1OCC(=O)N[C@@H](Cc1ccccc1)[C@H](OC(=O)CCC(=O)NCCN1CCCC1)C(=O)N1CSC(C)(C)[C@H]1C(=O)NC(C)(C)C.Cl | 7.9 | 840 | 3650 | 16.1 | 15 |
